Screening results from PubChem.
AI-2 QS modul – Vibrio harveyi AI-2 quorum sensing modulation | Vibrio harveyi JMH597 AI-2 luminescence/OD600 ratio, 9 h; stronger effect = lower value; strain lacks LuxN and CqsS sensors; 0 = neutral-control median | activity change, % at 7.5 µM | actives 0.4% (n = 300,000); in the data active = activity change below about -75%, passing the limit was not always enough; inconclusive = no clear call, values can overlap the other calls;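 note: luminescence divided by OD600 gain over 9 h not by final OD600 alone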
hERG protect – compounds protecting human hERG from proarrhythmic drug block. Q12809. CHO-hERG, FluxOR thallium flux, dofetilide IC70 present. activation (rescue from dofetilide block), less the hit threshold, % at 10 µM. actives 0.51% (n = 310,000);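 active = activation above the mean of controls blocked by dofetilide plus 5 SD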;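 note: thallium influx through hERG after potassium depolarization seen as dye fluorescence rise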
KCC2 mod – modulators of human KCC2 chloride dependent transport. Q9H2X9. KCC2 cells, thallium flux FluoZin-2 fluorescence. B-score of Tl+ flux slope (higher = more flux/activation; lower = inhibition) at 10 µM. actives 2.2% (n = 190,000);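 active = thallium flux slope and its plate-corrected score both differing from the plate sample mean at a set confidence after two filtering rounds, in either direction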;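 note: slope of fluorescence scaled to starting intensity during 10 to 20 s after thallium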
Target sequence (Q9H2X9 whole entry, looked up): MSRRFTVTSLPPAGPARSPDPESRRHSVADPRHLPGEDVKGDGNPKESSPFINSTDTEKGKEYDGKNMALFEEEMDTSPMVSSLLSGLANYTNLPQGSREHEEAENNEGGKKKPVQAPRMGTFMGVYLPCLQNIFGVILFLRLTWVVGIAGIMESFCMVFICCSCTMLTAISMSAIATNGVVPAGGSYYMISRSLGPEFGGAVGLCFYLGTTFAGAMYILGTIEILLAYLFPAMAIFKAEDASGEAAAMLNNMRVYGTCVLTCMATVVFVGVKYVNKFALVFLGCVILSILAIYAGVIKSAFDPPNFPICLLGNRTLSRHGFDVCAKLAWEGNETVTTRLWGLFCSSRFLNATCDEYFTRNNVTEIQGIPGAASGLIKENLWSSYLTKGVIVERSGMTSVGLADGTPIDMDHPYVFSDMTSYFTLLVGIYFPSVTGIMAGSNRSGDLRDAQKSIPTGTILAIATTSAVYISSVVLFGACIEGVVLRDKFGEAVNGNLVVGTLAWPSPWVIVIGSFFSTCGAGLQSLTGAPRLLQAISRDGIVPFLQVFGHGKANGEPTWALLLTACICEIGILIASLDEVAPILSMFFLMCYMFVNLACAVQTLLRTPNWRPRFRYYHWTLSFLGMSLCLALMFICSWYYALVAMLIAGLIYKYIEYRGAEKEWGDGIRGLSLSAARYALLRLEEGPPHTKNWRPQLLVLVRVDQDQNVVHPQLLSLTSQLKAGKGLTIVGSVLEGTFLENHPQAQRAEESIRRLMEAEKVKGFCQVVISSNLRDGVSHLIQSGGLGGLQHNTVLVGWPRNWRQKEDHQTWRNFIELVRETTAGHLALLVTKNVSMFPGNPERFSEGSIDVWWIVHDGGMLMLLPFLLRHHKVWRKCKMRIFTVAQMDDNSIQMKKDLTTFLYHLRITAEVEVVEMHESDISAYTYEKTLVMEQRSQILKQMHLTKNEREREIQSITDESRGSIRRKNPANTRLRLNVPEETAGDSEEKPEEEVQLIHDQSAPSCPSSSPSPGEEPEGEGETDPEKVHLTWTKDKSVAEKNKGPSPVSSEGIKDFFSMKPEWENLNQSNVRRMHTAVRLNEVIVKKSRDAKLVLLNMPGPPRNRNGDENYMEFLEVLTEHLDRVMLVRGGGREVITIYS
KCNQ1 block – inhibitors of human KCNQ1 potassium channel. CHO-K1 KCNQ1, FluxOR thallium flux fluorescence; stronger effect = higher value. B-score at 10 µM. actives 1.3% (n = 310,000);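 active = compounds whose thallium flux B-score, printed positive for inhibition, exceeds three library SD while starting fluorescence stays within three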;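 note: channel opened by potassium depolarization with thallium stimulus after 20 min compound exposure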
KCNQ1 act – human KCNQ1 channel potentiation or activation; actives 0.35% (n = 310,000); P51787; B-score at 10 µM; AID 2648; CHO-K1 KCNQ1, thallium flux FluxOR fluorescence; stronger effect = higher value;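 active = fluorescence ratio B-score, a plate-corrected score, at least three library SD, with initial intensity B-score within 5 SD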
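assay system = KCNQ1-transfected CHO-K1 cells | medium = assay buffer with matched DMSO | probe or stimulus = depolarizing K+/Tl+ stimulus, K2SO4 and Tl2SO4 each 12.5 mM in 5x stock | dosing = single dose | incubation = dye 90 min, compound 20 min, room temperature | detection = kinetic FluxOR fluorescence, 10 s baseline plus 110 s post-stimulus | evaluation = ratio B score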
Mot1-301 SUMO – blocks SUMOylation pathway, rescuing yeast Mot1-301 growth | S. cerevisiae Mot1-301 growth rescue, ATP luminescence, 38.5C; percent above DMSO median, 100 means doubled | growth rescue, % at 18.8 µM | actives 1% (n = 320,000);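 active = every valid replicate shows activation above 250% relative to neutral control wells; inactive = the rest, any valid replicate at or below 250%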;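 note: OY570 slx delta 5 strain wells were the positive control but not used for scaling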
JMH597 growth – retest: inhibitors of Vibrio harveyi JMH597 growth; growth inhibition, % at 7.5 µM; shares compounds with AI-2 QS modul; actives 1% (n = 750); OD600 absorbance, 9 h; lacks LuxN and CqsS sensors;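 active = every replicate shows growth inhibition above 50%; inconclusive = at least half, but not all, replicates pass that cutoff; inactive = fewer than half of replicates pass it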
BB721 const-QS lum – retest counter-screen: luminescence loss in constitutive-on quorum sensing strain BB721; inhibition, % at 7.5 µM; actives 95% (n = 750); Vibrio harveyi BB721 luminescence, 9 h; shares compounds with AI-2 QS modul; AID 2727;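 active = inhibition above about 80% in every replicate, not just on average, limit read from the data; inconclusive = at least half of replicates past the limit, but not all; inactive = fewer than half of replicates past the limit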
BB721 growth rt – retest: inhibitors of Vibrio harveyi BB721 growth; shares compounds with AI-2 QS modul; OD600 absorbance, 9 h; growth inhibition, % at 7.5 µM; actives 3% (n = 750);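 active = every replicate shows growth inhibition above 50%; inconclusive = at least half but not all replicates above 50% inhibition; inactive = under half of replicates above 50% inhibition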
AI-2 QS JMH597 – Vibrio harveyi AI-2 signaling luminescence modulation – JMH597 strain, confirmation | shares compounds with AI-2 QS modul | Vibrio harveyi JMH597 AI-2 quorum sensing luminescence, 9 h; luxN and CqsS knockout, AI-2 only | inhibition, % at 7.5 µM | actives 97% (n = 750);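 active = every replicate shows more than 75% inhibition of signal versus neutral control wells; inconclusive = half to three quarters of replicates exceed 75% inhibition; inactive = fewer than half of replicates exceed 75% inhibition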
An asterisk follows results filed as active; i = inactive; ? = inconclusive; . = no result shown. Sampled rows, rich in hits. Any-hit rate of the full collection: about 4.2%.

SMILES	AI-2 QS modul	hERG protect	KCC2 mod	KCNQ1 block	KCNQ1 act	Mot1-301 SUMO	JMH597 growth	BB721 const-QS lum	BB721 growth rt	AI-2 QS JMH597
Cc1ccsc1/C=N/NC(=O)CNC(=O)c1ccccc1	?	0	.	i	i	-12	-9	93*	-1	95*
Cc1cccc(CSc2nnc(-c3ccco3)o2)c1	-91*	-12	-0.098	i	i	-9	-3	97*	-10	98*
CC(=O)Nc1cccc(C(=O)Nc2cccc3ncccc23)c1	14	-6	.	i	i	92	.	.	.	.
COCc1ccccc1C1=CC(=O)C[C@H](c2ccc(OC)cc2)C1	.	.	.	.	.	-8	.	.	.	.
Cc1ccccc1Cn1ccc(=NCc2ccccc2)cc1	6	-11	-0.28	i	i	4	.	.	.	.
C(=C\c1nc(-c2cccnc2)no1)/c1ccccc1	-95*	-8	-0.55	i	i	1	29	98*	21	99*
CSc1nnc(-c2ccccc2)o1	?	-10	1.2	i	i	-5	-1	10	8	8
N#Cc1c(-c2cccnc2)cc(-c2ccccc2)nc1N	12	-5	-0.6	i	i	0	.	.	.	.
CC(C)(C)NC(=S)NC1CC1	21	-9	0.58	i	i	6	.	.	.	.
CC1(c2ccc3c(c2)OCO3)NC(=O)N(CC(=O)NCCC2=CCCCC2)C1=O (stereo not given)	-87*	-10	1.3	i	i	0	12	90*	22	95*
O=C(NNc1nc(-c2ccc(Cl)cc2)cs1)c1ccco1	?	-11	-4.6	i	i	3	.	.	.	.
CC1(c2ccccc2)NC(=O)N(CC(=O)Nc2ccc([N+](=O)[O-])cc2)C1=O (stereo not given)	-89*	-14	.	i	i	-6	15	97*	2	98*
Cc1ccc2nc(-c3ccc(NC(=S)NC(=O)C(C)C)cc3)sc2c1	7	-7	-0.16	i	i	3	.	.	.	.
Oc1ccccc1-c1nnc(COc2ccccc2)o1	-61	-16	.	i	i	7	.	.	.	.
O=C(c1cc2cc(F)ccc2[nH]1)N1CCN(C(=O)c2ccco2)CC1	-84*	-6	.	i	i	-3	-18	85*	2	91*
COc1ccc2c(c1)[C@@H]1[C@H](CO2)[C@H](c2ccccc2)[C@]2(C)C(=O)Nc3ccc(C)cc3C(=O)N12	.	.	.	.	.	3	.	.	.	.
O=C(CNC(=O)c1cccs1)N/N=C/c1ccc(Cl)cc1	-87*	-6	.	i	i	-17	-3	96*	9	96*
N#CC(C(=O)NC1CC1)c1nc2ccccc2nc1N1CCCC1 (stereo not given)	15	-2	-0.68	i	i	-6	.	.	.	.
COc1ccc(Cl)cc1-c1nc(-c2ccc(NC(=O)c3ccncc3)cc2)no1	19	-6	2.1	i	i	-4	.	.	.	.
CC1(c2ccccc2)NC(=O)N(CC(=O)NCCC2=CCCCC2)C1=O (stereo not given)	-90*	-6	0.11	i	i	.	4	91*	-1	95*
COC(=O)CSc1nnc(COc2cccc3ccccc23)o1	-83*	-4	.	i	i	22	-3	92*	-18	93*
CCCCc1ccc(NC2=NCC(=O)N2CCc2ccccc2)cc1	-21	-25	-0.86	i	i	-12	.	.	.	.
Cc1cccc(NC(=O)CCOc2ccccc2)c1	-84*	-5	.	i	i	-5	10	91*	-6	94*
c1ccc2c(c1)oc1c(NCc3ccc4c(c3)OCO4)ncnc12	-88*	-2	-5.1*	i	i	-7	30	93*	9	97*
CC(=O)Nc1ccc(S(=O)(=O)NCCC(=O)NNC(=O)c2ccccc2O)cc1	.	.	.	.	.	-20	.	.	.	.
SMILES	AI-2 QS modul	hERG protect	KCC2 mod	KCNQ1 block	KCNQ1 act	Mot1-301 SUMO	JMH597 growth	BB721 const-QS lum	BB721 growth rt	AI-2 QS JMH597
O=C(Cc1ccc(Br)cc1)Nc1cccc(S(=O)(=O)N2CCOCC2)c1	.	.	.	.	.	14	.	.	.	.
CC(C)CC(=O)n1sc(NC(=O)c2ccccc2)nc1=O	46	-19	.	i	i	1	.	.	.	.
O=C1NCCCC1C(=O)N/N=C/c1cccc(Cl)c1 (stereo not given)	-79*	-12	0.022	i	i	0	-13	89*	2	93*
COc1ccc(CC(=O)Oc2ccc(Cl)cc2Br)cc1S(=O)(=O)N1CCOCC1	21	-14	.	i	i	8	.	.	.	.
COc1cccc2c1C(=O)c1c(O)c3c(c(O)c1C2=O)C[C@@](O)(C(C)=O)C[C@@H]3O[C@H]1C[C@H](N)[C@H](O)[C@H](C)O1	.	.	i	.	.	.	.	.	.	.
Cc1cc(NC(=O)c2ccc3c(c2)C(=O)N(CC(C)C)C3=O)no1	25	-8	0.44	i	i	-15	.	.	.	.
COc1cccc(OCc2nc(-c3cccc([N+](=O)[O-])c3)no2)c1	-83*	-7	-0.23	i	i	20	14	86*	-21	93*
CSc1ccc(S(=O)(=O)N2CCC(C(=O)NCc3ccco3)CC2)cc1	-90*	-10	.	i	i	21	30	75	-19	100*
Cc1nc(C)c(C(=O)Nc2ccc(Oc3ccccc3)cc2)o1	-83*	-18	-4*	i	i	4	11	91*	-43	94*
O=C(/C=C/c1cccc(Cl)c1)NCc1ccccc1	-89*	-11	-0.73	i	i	-13	1	96*	0	97*
COc1ccc(C(CC(=O)c2ccc(O)cc2)S(=O)(=O)c2ccc(C)cc2)cc1 (stereo not given)	-91*	-5	.	i	i	-12	3	96*	-13	97*
COc1ccc(/C(O)=C2/C(=O)C(=O)N(CCN3CCNCC3)C2c2cccc([N+](=O)[O-])c2)cc1 (stereo not given)	8	-10	.	i	i	2	.	.	.	.
CCOc1ccc(OCCSc2nnnn2-c2ccccc2)cc1	-3	-5	-0.09	i	i	16	.	.	.	.
Clc1cccc(CSc2nnc(-c3c[nH]c4ccccc34)o2)c1	-88*	-9	0.38	i	i	8	22	93*	22	95*
CCOc1ccc(CCNC(=O)CCC(=O)N2CCOc3ccccc32)cc1OCC	10	-8	.	i	i	11	.	.	.	.
COc1cc(S(=O)(=O)N(C)C)ccc1F	20	-3	0.47	i	i	15	.	.	.	.
